Screens (PubChem)
TDP2 absorb: human TDP2 enzyme inhibitors, primary screen, biochemical, epi absorbance, recombinant enzyme | inhibition, % at 12.8 µM | hit rate 0.34% among 370,000 | Tyrosyl-DNA phosphodiesterase 2 (Homo sapiens), O95551 | T5PNP hydrolysis, p-nitrophenol absorbance 415 nm;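 active = inhibition above the mean of all tested compounds plus 3 SD, set per campaign, cut at about 25% in these data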;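 also: 0% = DMSO with enzyme and 100% = buffer with substrate but no TDP2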
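Test system: human TDP2 enzyme; Input: 120 nM TDP2 per well; Buffer or medium: Mg2+-containing Tris-HCl buffer, pH 7.5; Reagent: 5 mM T5PNP; Dosing: 12.8 µM single point, 1% DMSO; Incubation: reaction 2 h, 37 °C; Detection: p-Nitrophenol epi absorbance; Read-out: % inhibition relative to enzyme-containing and enzyme-free wells; Replicates: single well per compound.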
GSTO1 counter: inhibitors of recombinant GSTO1, primary screen, counter-screen for RBBP9 inhibitor project, biochemical, fluorescence polarization. Glutathione S-transferase omega-1 (Homo sapiens), P78417. activity-based probe fluorescence polarization. inhibition, % at 5.96 µM. hit rate 1.1% among 300,000. AID 1974, 2009;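 active = inhibition above the campaign mean inhibition plus 3 SD, cut at about 35% in these data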;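 also: 0% = GSTO1-1 with DMSO and 100% = wells lacking GSTO1-1 enzyme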
Target sequence (P78417 whole entry, looked up): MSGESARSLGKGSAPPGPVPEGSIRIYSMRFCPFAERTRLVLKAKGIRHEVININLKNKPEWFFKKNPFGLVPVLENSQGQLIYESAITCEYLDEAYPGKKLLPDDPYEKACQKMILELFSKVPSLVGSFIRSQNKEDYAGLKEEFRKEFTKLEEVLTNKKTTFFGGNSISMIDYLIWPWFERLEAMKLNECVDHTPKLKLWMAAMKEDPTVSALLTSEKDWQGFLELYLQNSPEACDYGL
CTSL1 counter: Fasciola hepatica cathepsin L1 inhibitors, primary screen, counter-screen for PFM18AAP inhibitor project, biochemical, QFRET, fluorogenic peptide substrate | hit rate 0.49% among 300,000 | recombinant F. hepatica cathepsin L1, Z-Leu-Arg-MCA fluorescence | inhibition, % at 5.96 µM | AID 1906, 2009;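 active = inhibition above the mean of all tested compounds plus 3 SD, set per screening campaign, cut at about 17% in these data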;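 also: 0% = plate median of test compound wells and 100% = 1 µM Z-Phe-Ala-diazomethylketone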
PRMT1 FP inh: PRMT1 methyltransferase inhibitors, primary screen, biochemical, fluorescence polarization; Protein arginine N-methyltransferase 1 (Homo sapiens), Q99873; recombinant PRMT1, activity-based probe fluorescence polarization; inhibition, % at 2.79 µM; hit rate 1.3% among 370,000; AID 652257, 2013;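 active = inhibition above about 21% made by adding two undisclosed values, limit read from the data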
Target sequence (Q99873 whole entry, looked up): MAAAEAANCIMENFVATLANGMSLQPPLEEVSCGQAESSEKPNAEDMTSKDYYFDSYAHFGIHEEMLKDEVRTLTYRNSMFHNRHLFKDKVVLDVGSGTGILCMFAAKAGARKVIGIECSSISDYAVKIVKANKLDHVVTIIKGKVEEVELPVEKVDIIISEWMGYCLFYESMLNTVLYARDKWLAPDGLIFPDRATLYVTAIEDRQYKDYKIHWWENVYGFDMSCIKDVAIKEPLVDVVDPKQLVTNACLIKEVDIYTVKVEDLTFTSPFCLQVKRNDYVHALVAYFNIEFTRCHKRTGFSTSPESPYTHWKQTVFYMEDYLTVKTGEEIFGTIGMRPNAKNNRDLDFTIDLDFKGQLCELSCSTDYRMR
PAD4 FP inh: human PAD4 inhibitors, primary screen, biochemical, fluorescence polarization, 1536-well format; Protein-arginine deiminase type-4 (Homo sapiens), Q9UM07; inhibition, % at 6.36 µM; AID 485272, 2010; hit rate 0.41% among 330,000; recombinant PAD4, RCA probe fluorescence polarization;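 active = percent inhibition above a cutoff equal to the mean of all tested compounds plus 3 SD, cut at about 15% in these data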;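 also: 0% = PAD4 with RCA probe and DMSO and 100% = probe without PAD4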
* = called active by the depositor; nt = no result shown. Hits are enriched below; roughly 2.5% of the tested compounds scored in any of these assays.

SMILES	TDP2 absorb	GSTO1 counter	CTSL1 counter	PRMT1 FP inh	PAD4 FP inh
NC1=NC(=O)/C(=C/c2ccc(Br)cc2)S1	2	-3	2	-3	0
CCN(CC)CCN(C(=O)CCS(=O)(=O)c1ccccc1)c1nc2cc(C)cc(C)c2s1	2	8	34*	0	1
CC(C)CN1C(=O)[C@@]2(CC(=O)N(C)C2c2ccccc2)c2cc(-n3cc(CO)nn3)ccc21 (stereo partly specified)	-10	nt	nt	-3	nt
CN(CCCOC(=O)c1occ2ccccc12)C1CN(Cc2cn(Cc3ccccc3Cl)nn2)S(=O)(=O)C1 (stereo unspecified)	-3	nt	nt	5	nt
CC(C)CC(NC(=O)/C(=C/c1ccco1)NC(=O)c1ccc(Br)o1)C(=O)O (stereo unspecified)	-5	-3	23*	20	-3
O=C(COC(=O)c1ccc([N+](=O)[O-])s1)NCc1ccccc1	10	42*	57*	0	-1
COc1ccc(NC(=S)Nc2cccc(Cl)c2)cc1OC	5	5	-2	24*	0
Cc1ccc(CCNC(=O)c2cc(S(=O)(=O)N3CCOCC3)cn2C)cc1	-10	-1	67*	3	3
COC(=O)c1ccc(S(=O)(=O)N2CCC(NC(=O)CCc3ccccc3)CC2)cc1	-5	nt	nt	2	nt
CC1CCCN(C2=C(NS(=O)(=O)c3ccc(Br)cc3)C(=O)c3ccccc3C2=O)C1 (stereo unspecified)	20	13	1	5	-14
O=C(Cc1cc(=O)[nH][nH]1)N/N=C/c1c(F)cccc1Cl	5	34	-1	2	-16
CN(C(=O)COC(=O)COc1ccccc1Cc1ccccc1)c1ccccc1	-10	9	18*	1	0
CCn1cc(C(=O)NCc2ccc3c(c2)OCO3)c(=O)c2cc(S(=O)(=O)N(C)C)ccc21	-1	11	18*	2	2
CCOc1ccc(CCNC(=O)CN2C(=O)CCSc3ccccc32)cc1OCC	-1	2	-23	2	0
CCN(CC)CCN(C(=O)CCS(=O)(=O)c1ccccc1)c1nc2c(C)cc(C)cc2s1	-3	3	40*	3	0
Cc1c(C=O)c2ccccn2c1C(=O)c1ccccc1	-12	2	3	2	1
CC(C)(C)c1ccc(-c2nnc3sc(-c4ccccn4)nn23)cc1	4	-7	3	22*	-1
CCc1nnc(NC(=O)CSc2sc3c(O)cc(=O)[nH]c3c2C#N)s1	25*	48*	-4	42*	-11
COc1ccc(NC(=O)c2cc3ccccc3cc2OC)cc1	6	0	0	0	0
O=C(CSc1nnc(-c2ccccc2)n1-c1ccc(Cl)cc1)c1ccc(Cl)cc1	3	nt	nt	-1	nt
O=C(Nc1ccccc1NC(=O)c1csnn1)c1csnn1	-13	3	28*	0	2
C=CCN1[C@H](C)COc2cc(F)ccc2S1(=O)=O	1	nt	nt	-8	nt
Cc1ccc(S(=O)(=O)N2CN(Cc3ccco3)c3nc4ccccc4nc32)cc1	11	11	3	10	16*
COC(=O)[C@]12C[C@H](CC(=O)NCc3cccc4ccccc34)C(=O)N(Cc3ccccc3)C1=C[C@H](COCc1ccccc1)O[C@@H]2C	0	nt	nt	2	nt
CC(=O)N1CCn2c3c(c4cc(C)ccc42)CCCC31 (stereo unspecified)	-17	10	3	-4	2
SMILES	TDP2 absorb	GSTO1 counter	CTSL1 counter	PRMT1 FP inh	PAD4 FP inh
Oc1cc(Br)ccc1C=Nc1ccc(N2CCCCC2)cc1	19	53*	-3	3	10
N#CN(CC(N)=O)c1nc(N2CCCCC2)nc(N2CCCCC2)n1	-3	-12	25*	0	0
CC(C)(C)c1ccc(C(=O)NCCOc2ccccc2F)cc1	-14	5	-2	-1	-3
CC(C)(C)c1nnc(NS(=O)(=O)c2cc(Cl)ccc2Cl)s1	-5	-2	-1	-1	-2
COC(=O)/C=C/c1ccc2c(c1)OCO2	0	-2	1	1	-3
COc1cc(C2C(C#N)=C(N)OC3=C2C(=O)CCC3)c([N+](=O)[O-])cc1OC (stereo unspecified)	6	38*	-2	21*	-6
CCCC1CCC2(CCCN2CCOC(=O)Nc2ccccc2C)CC1 (stereo unspecified)	2	nt	nt	3	nt
O=C(OCC(=O)C12CC3CC(CC(C3)C1)C2)c1ccc(CO)cc1	1	nt	nt	1	-2
COC(=O)[C@]12C[C@H](CC(=O)NCCc3ccccc3OC)C(=O)N(CCC3=CCCCC3)C1=C[C@H](C(C)C)O[C@@H]2C1CC1	-2	nt	nt	-3	nt
O=C(c1cccc(F)c1)n1ccc2ccc(-c3ccc4ccn(Cc5ccccc5)c4c3)cc21	9	nt	nt	3	nt
Cc1cccc(CS(=O)(=O)c2ncc(Cl)c(C(=O)NCc3ccccc3)n2)c1	-3	-2	-1	24*	-3
CCC(C(=O)Nc1ccccc1N1CCCC1)c1cccc(OC)c1 (stereo unspecified)	7	nt	nt	0	nt
S=c1[nH]c(-c2ccccc2)cn1/N=C/c1ccc(Br)cc1	-12	-5	0	1	-1
O=C1NCCN1c1ncc([N+](=O)[O-])s1	2	4	-1	2	-4
CC(C)(C)NC(=O)C(c1cc2ccccc2o1)n1c(=O)c(-c2ccco2)nc2ccccc21 (stereo unspecified)	-3	nt	nt	23*	nt
O=[N+]([O-])c1ccc2[nH]c(O)c(N=Nc3ccc(F)cc3)c2c1	19	-1	0	3	-1
O=C1c2ccccc2C(=O)N1CCC(c1ccc(F)cc1)c1ccco1 (stereo unspecified)	-15	0	18*	10	7
COC(=O)C1=C(C)N(Cc2ccco2)C(=O)/C1=C\c1ccc(N(C)C)cc1	-2	-23	1	-3	0
O=C1C(C2=C(O)c3ccccc3C2=O)=Nc2ccccc21	14	-13	15	21*	-62
O=C(CCS(=O)(=O)c1ccc(Br)s1)N1CCc2ccccc21	-2	36*	2	-3	-4
Cc1ccccc1OCC(=O)OCC(=O)NCc1ccccc1	-7	nt	nt	-2	0
O=C1N(CCCO)CCC12CCCCC2	8	nt	nt	1	nt
